From ChEMBL document CHEMBL5325402, “Exploration of novel hexahydropyrrolo[1,2-e]imidazol-1-one derivatives as antiviral agents against ZIKV and USUV” (Eur J Med Chem, 2023)
≈ marks a conversion by molar mass, not a printed value. Where “and” joins values, the source holds several entries; their conditions need not be identical. Equal values may be shown once. Calls of active or inactive are those of the source. No cut-off for these calls is given here.

What was measured:
Usutu virus [1] = assay: Antiviral activity against USUV 3345 isolate Arb276 infected in African green monkey Vero cells assessed as viral growth inhibition at 11 to 100 uM pretreated with virus for 1 hr followed by infection of cells with compound treated-virus for 20 hrs by focus reduction assay; assay type: functional, organism-based; settings: dose 11-100 µM, time 21.0 hrs
Summary of the method: (§1)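 Screening focus reduction assay. Vero cells were seeded 1.2 × 10^4/well. ZIKV MR766 or USUV (MOI 0.02) was preincubated 1 h at 37 °C with 100, 33 or 11 μM compound, then added to cells for 30 h (ZIKV) or 20 h (USUV). Cells were fixed in acetone-methanol and immunostained with anti-flavivirus E 4G2 plus a peroxidase secondary. Foci counted microscopically; % infection versus DMSO-matched untreated wells. Medium contained 2% FBS.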

Zika virus [2] = assay: Antiviral activity against ZIKV MR766 infected in African green monkey Vero cells assessed as viral growth inhibition at 11 to 100 uM pretreated with virus for 1 hr followed by infection of cells with compound treated-virus for 30 hrs by focus reduction assay; assay type: functional, organism-based; settings: dose 11-100 µM, time 31.0 hrs; summary of the method: as §1
Usutu virus [3] = assay: Antiviral activity against USUV 3345 isolate Arb276 infected in African green monkey Vero cells assessed as viral growth inhibition at 33 uM pretreated with virus for 1 hr followed by infection of cells with compound treated-virus for 20 hrs by focus reduction assay relative to control; assay type: functional; settings: Usutu virus, 3345, Vero, time 21 hrs
Summary of the method: (§2)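 Virus (MOI 0.02) preincubated with compound 1 h at 37 °C, then mixture put on Vero cells (1.2 × 10^4/well, seeded the day before) in DMEM with 2% FBS for 30 h (ZIKV) or 20 h (USUV) at 37 °C. Fixed in cold acetone-methanol, foci immunostained with anti-flavivirus E 4G2 antibody and counted. % infection is relative to DMSO-treated wells. Screen used 100, 33 and 11 μM.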

Zika virus [4] = assay: Antiviral activity against ZIKV MR766 infected in African green monkey Vero cells assessed as viral growth inhibition at 33 uM pretreated with virus for 1 hr followed by infection of cells with compound treated-virus for 30 hrs by focus reduction assay relative to control; assay type: functional; settings: time 31 hrs; summary of the method: as §2
[5] = Aqueous solubility in deionized water containing 1.38% DMSO; assay type: physicochemical
[6] = Solubility in i-propanol at 25 degreeC; assay type: physicochemical
[7] = Solubility in DMSO at 25 degreeC; assay type: physicochemical
Usutu virus [8] = assay: Antiviral activity against USUV 3345 isolate Arb276 infected in human A549 cells assessed as reduction in viral replication pretreated with virus for 1 hr followed by infection of cells with compound treated-virus for 20 hrs by focus reduction assay; assay type: functional, organism-based; settings: Usutu virus, 3345, A549
Summary of the method: (§3)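 Dose-response: serial dilutions (100 to 0.13 μM) preincubated 1 h at 37 °C with virus (MOI 0.02), then added to cells for 20 h (USUV) or 30 h (ZIKV) in 2% FBS DMEM. Cells per well: Vero 1.2 × 10^4, A549 1.3 × 10^4, Huh7 1.6 × 10^4. Foci immunostained and counted. EC50/EC90 fitted by variable-slope sigmoidal curve, mean of three independent experiments.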

[9] = Cytotoxicity against human Huh-7 cells infected with ZIKV MR766 pretreated with virus for 1 hr followed by infection of cells with compound treated-virus for 30 hrs by MTS assay; assay type: toxicity, cell-based
Summary of the method: (§4)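 MTS viability assay. Cells were treated under the same conditions as the antiviral assays. Absorbance was expressed as % of medium-only cells, and CC50 was derived from the curve. Seeding densities were 1.2 × 10^4/well for Vero, 1.3 × 10^4/well for A549 and 1.6 × 10^4/well for Huh7. DMEM with 2% FBS.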

[10] = Cytotoxicity against human Huh-7 cells infected with USUV 3345 isolate Arb276 pretreated with virus for 1 hr followed by infection of cells with compound treated-virus for 20 hrs by MTS assay; assay type: toxicity, cell-based; summary of the method: as §4
Zika virus [11] = assay: Antiviral activity against ZIKV MR766 infected in human A549 cells assessed as reduction in viral replication pretreated with virus for 1 hr followed by infection of cells with compound treated-virus for 30 hrs by focus reduction assay; assay type: functional, organism-based; summary of the method: as §3
Usutu virus [12] = assay: Antiviral activity against USUV 3345 isolate Arb276 infected in African green monkey Vero cells assessed as reduction in viral replication pretreated with virus for 1 hr followed by infection of cells with compound treated-virus for 20 hrs by focus reduction assay; assay type: functional, organism-based
Zika virus [13] = assay: Antiviral activity against ZIKV MR766 infected in human Huh-7 cells assessed as reduction in viral replication pretreated with virus for 1 hr followed by infection of cells with compound treated-virus for 30 hrs by focus reduction assay; assay type: functional, organism-based; summary of the method: as §3
[14] = Cytotoxicity against African green monkey Vero cells infected with USUV 3345 isolate Arb276 pretreated with virus for 1 hr followed by infection of cells with compound treated-virus for 20 hrs by MTS assay; assay type: toxicity, cell-based; settings: chlorocebus sabaeus; summary of the method: as §4
[15] = Cytotoxicity against African green monkey Vero cells infected with ZIKV MR766 pretreated with virus for 1 hr followed by infection of cells with compound treated-virus for 30 hrs by MTS assay; assay type: toxicity, cell-based; settings: chlorocebus sabaeus; summary of the method: as §4
Zika virus [16] = assay: Antiviral activity against ZIKV MR766 infected in African green monkey Vero cells assessed as reduction in viral replication pretreated with virus for 1 hr followed by infection of cells with compound treated-virus for 30 hrs by focus reduction assay; assay type: functional, organism-based
[17] = Cytotoxicity against human A549 cells infected with USUV 3345 isolate Arb276 pretreated with virus for 1 hr followed by infection of cells with compound treated-virus for 20 hrs by MTS assay; assay type: toxicity, cell-based; summary of the method: as §4
Usutu virus [18] = assay: Antiviral activity against USUV 3345 isolate Arb276 infected in human Huh-7 cells assessed as reduction in viral replication pretreated with virus for 1 hr followed by infection of cells with compound treated-virus for 20 hrs by focus reduction assay; assay type: functional, organism-based; settings: Usutu virus, 3345, Huh-7; summary of the method: as §3
[19] = Cytotoxicity against human A549 cells infected with ZIKV MR766 pretreated with virus for 1 hr followed by infection of cells with compound treated-virus for 30 hrs by MTS assay; assay type: toxicity, cell-based; summary of the method: as §4
[20] = Cytotoxicity against African green monkey Vero cells infected with ZIKV HPF2013 pretreated with virus for 1 hr followed by infection of cells with compound treated-virus for 30 hrs by MTS assay; assay type: toxicity, cell-based; settings: chlorocebus sabaeus; summary of the method: as §4
[21] = Selectivity index, ratio of CC50 for African green monkey Vero cells infected with ZIKV MR766 to EC50 for ZIKV MR766 infected in African green monkey Vero cells; assay type: toxicity, cell-based; settings: read-out: Ratio CC50/EC50
[22] = Selectivity index, ratio of CC50 for African green monkey Vero cells infected with USUV 3345 isolate Arb276 to EC50 for USUV 3345 isolate Arb276 infected in African green monkey Vero cells; assay type: toxicity, cell-based; settings: read-out: Ratio CC50/EC50
[23] = Selectivity index, ratio of CC50 for African green monkey Vero cells infected with ZIKV HPF2013 to EC50 for ZIKV HPF2013 infected in African green monkey Vero cells; assay type: toxicity, cell-based; settings: read-out: Ratio CC50/EC50
Zika virus [24] = assay: Antiviral activity against ZIKV HPF2013 infected in African green monkey Vero cells assessed as reduction in viral replication pretreated with virus for 1 hr followed by infection of cells with compound treated-virus for 30 hrs by focus reduction assay; assay type: functional, organism-based

Compound: O=C1[C@@H]2CCCN2[C@@H](c2cccc(O)c2)N1c1ccc([N+](=O)[O-])cc1
- Activity (Usutu virus [1]): inactive
- Activity (Zika virus [2]): inactive

Compound: O=C1[C@@H]2CCCN2[C@@H](Cc2ccc(O)cc2)N1c1ccc([N+](=O)[O-])cc1
- Activity (Usutu virus [1]): inactive
- Activity (Zika virus [2]): inactive

Compound: COc1ccc([C@H]2N(c3ccc([N+](=O)[O-])cc3)C(=O)[C@@H]3CCCN32)cc1OC
- Activity (Usutu virus [1]): inactive
- Activity (Zika virus [2]): inactive

Compound: O=C1[C@@H]2CCCN2[C@@H](c2ccco2)N1Nc1ccccc1
- inhibition at 33 µM (Usutu virus [3]): < 50%
- inhibition at 33 µM (Zika virus [4]): < 50%

Compound: COc1ccc(C[C@H]2N(Nc3ccc([N+](=O)[O-])cc3)C(=O)[C@@H]3CCCN32)cc1OC
- Activity (Usutu virus [1]): inactive
- Activity (Zika virus [2]): inactive

Compound: COc1cc([C@H]2N(Nc3ccc([N+](=O)[O-])cc3)C(=O)[C@@H]3CCCN32)ccc1O
- Activity (Usutu virus [1]): inactive
- Activity (Zika virus [2]): inactive

Compound: COc1cc([C@H]2N(c3ccc([N+](=O)[O-])cc3)C(=O)[C@@H]3CCCN32)ccc1O
- solubility [5]: 518 µg/mL (≈ 1.4 mM)
- solubility [6]: 1170 µg/mL (≈ 3.17 mM)
- solubility [7]: 37500 µg/mL (≈ 102 mM)

Compound: COc1cc([C@H]2N(Nc3ccccc3)C(=O)[C@@H]3CCCN32)ccc1O
- inhibition at 33 µM (Usutu virus [3]): < 50%
- inhibition at 33 µM (Zika virus [4]): < 50%

Compound: COc1cc(C[C@H]2N(c3ccc([N+](=O)[O-])cc3)C(=O)[C@@H]3CCCN32)ccc1O
- Activity (Usutu virus [1]): inactive
- Activity (Zika virus [2]): inactive

Compound: CCN(CC)CCCC(C)Nc1ccnc2cc(Cl)ccc12 (stereo unspecified) [CHLOROQUINE]
- EC50 (Usutu virus [8]): 4.24 µM
- EC90 (Usutu virus [8]; time 21 hrs): 60.1 µM
- CC50 at 31 h [9]: 58.5 µM
- CC50 at 21 h [10]: 75.5 µM
- EC50 (Zika virus [11]): 5.99 µM
- EC90 (Zika virus [11]; time 31 hrs): 50.3 µM
- EC50 (Usutu virus [12]; Usutu virus, 3345, Vero): 8.3 µM
- EC90 (Usutu virus [12]; Usutu virus, 3345, Vero, time 21 hrs): 28.2 µM
- EC50 (Zika virus [13]; MR766, Huh-7): 0.95 µM
- EC90 (Zika virus [13]; MR766, Huh-7, time 31 hrs): 2.36 µM
- CC50 at 21 h [14]: 115 µM
- CC50 at 31 h [15]: 136 µM
- EC50 (Zika virus [16]): 1.53 µM
- EC90 (Zika virus [16]; time 31 hrs): 5.77 µM
- CC50 at 21 h [17]: 144 µM
- EC50 (Usutu virus [18]): 4.82 µM
- EC90 (Usutu virus [18]; time 21 hrs): 11.8 µM
- CC50 at 31 h [19]: 80.5 µM

Compound: O=C1[C@@H]2CCCN2[C@@H](c2ccco2)N1Nc1ccc([N+](=O)[O-])cc1
- Activity (Usutu virus [1]): inactive
- Activity (Zika virus [2]): inactive

Compound: C=C1/C(=C\C=C2/CCC[C@]3(C)[C@@H]([C@H](C)/C=C/C=C/C(O)(CC)CC)CC[C@@H]23)C[C@@H](O)C[C@@H]1O [SEOCALCITOL]
- CC50 at 31 h [20]: 11 µM
- selectivity ratio [21]: 1.5
- selectivity ratio [22]: 6
- EC50 (Usutu virus [12]; vero): 2.13 µM and 9.94 µM
- selectivity ratio [23]: 3.9
- CC50 at 21 h [14]: 11.9 µM
- CC50 at 31 h [15]: 11 µM
- EC50 (Zika virus [16]): 7.51 µM
- EC50 (Zika virus [24]): 2.83 µM

Compound: O=C1[C@@H]2CCCN2[C@@H](Cc2ccc(O)c(O)c2)N1c1ccc([N+](=O)[O-])cc1
- Activity (Usutu virus [1]): inactive
- Activity (Zika virus [2]): inactive

Compound: O=C1[C@@H]2CCCN2[C@@H](c2ccc(O)c(O)c2)N1c1ccc([N+](=O)[O-])cc1
- Activity (Usutu virus [1]): inactive
- Activity (Zika virus [2]): inactive

Compound: COc1ccc([C@H]2N(c3ccc([N+](=O)[O-])cc3)C(=O)[C@@H]3CCCN32)cc1O
- Activity (Usutu virus [1]): inactive
- Activity (Zika virus [2]): inactive

Compound: COc1ccc(C[C@H]2N(c3ccc([N+](=O)[O-])cc3)C(=O)[C@@H]3CCCN32)cc1O
- Activity (Usutu virus [1]): inactive
- Activity (Zika virus [2]): inactive
